ChEMBL document CHEMBL4725418, “Design, Synthesis, and Structure-Activity Relationship Studies of Dual Inhibitors of Soluble Epoxide Hydrolase and 5-Lipoxygenase” (J Med Chem, 2020)
The source made the active and inactive calls. The rule behind the calls is not given here.

How the values were obtained:
[1] = biological target: T1, Polyunsaturated fatty acid 5-lipoxygenase (Homo sapiens, UniProt P09917); experiment: Inhibition of 5-LOX (unknown origin) expressed in Escherichia coli BL21-(DE3) pre-incubated for 15 mins before AA substrate addition and measured after 10 mins by HPLC/UV assay
T1 sequence (P09917 whole entry): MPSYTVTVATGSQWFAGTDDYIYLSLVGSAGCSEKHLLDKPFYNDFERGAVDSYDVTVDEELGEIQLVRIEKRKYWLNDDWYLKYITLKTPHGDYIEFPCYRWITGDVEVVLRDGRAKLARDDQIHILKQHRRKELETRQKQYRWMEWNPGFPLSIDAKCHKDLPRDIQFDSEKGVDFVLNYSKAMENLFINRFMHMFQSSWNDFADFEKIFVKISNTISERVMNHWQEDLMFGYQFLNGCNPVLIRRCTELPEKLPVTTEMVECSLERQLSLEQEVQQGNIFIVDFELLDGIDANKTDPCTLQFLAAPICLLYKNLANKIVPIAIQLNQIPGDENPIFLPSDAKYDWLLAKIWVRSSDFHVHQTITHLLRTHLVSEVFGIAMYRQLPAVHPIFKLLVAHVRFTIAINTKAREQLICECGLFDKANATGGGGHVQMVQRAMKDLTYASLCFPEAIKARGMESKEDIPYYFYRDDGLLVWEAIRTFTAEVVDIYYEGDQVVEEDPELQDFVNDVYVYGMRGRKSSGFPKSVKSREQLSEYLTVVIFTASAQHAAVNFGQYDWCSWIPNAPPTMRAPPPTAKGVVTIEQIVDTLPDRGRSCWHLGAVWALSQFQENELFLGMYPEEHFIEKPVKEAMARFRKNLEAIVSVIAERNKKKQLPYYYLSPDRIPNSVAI
Outline: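 Recombinant 5-LOX activity measured with arachidonic acid as substrate; product formation monitored by HPLC. IC50 from at least three independent determinations (n ≥ 3), reported with 95% confidence interval.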

[2] = Metabolic stability in rat liver microsomes assessed as compound remaining after 60 mins; format: ADME, Microsome; details: read-out: Stabilty
Outline: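 Compound incubated with rat liver microsomes for 60 min; percent parent compound remaining determined; n ≥ 3.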

[3] = T>IC50 in Swiss CD-1 mouse at 3 mg/kg, po administered as single dose by LC-MS analysis; format: ADME, organism-based; details: in vivo
Outline: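 Male Swiss CD-1 mice received a single oral dose of 3 mg/kg in 1% methylcellulose/Tween80 (99:1); nine mice treated, three vehicle controls, three mice per time point. Serum analyzed by LC-MS for concentration–time profile.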

[4] = biological target: T2, Polyunsaturated fatty acid lipoxygenase ALOX12 (Homo sapiens) (UniProt P18054); experiment: Activation of 12-LOX in human PMNL pre-incubated for 15 mins before addition of AA and A23187 and measured after 10 mins by HPLC/UV assay; details: filed as activator, time 25.0 min
T2 sequence (whole entry): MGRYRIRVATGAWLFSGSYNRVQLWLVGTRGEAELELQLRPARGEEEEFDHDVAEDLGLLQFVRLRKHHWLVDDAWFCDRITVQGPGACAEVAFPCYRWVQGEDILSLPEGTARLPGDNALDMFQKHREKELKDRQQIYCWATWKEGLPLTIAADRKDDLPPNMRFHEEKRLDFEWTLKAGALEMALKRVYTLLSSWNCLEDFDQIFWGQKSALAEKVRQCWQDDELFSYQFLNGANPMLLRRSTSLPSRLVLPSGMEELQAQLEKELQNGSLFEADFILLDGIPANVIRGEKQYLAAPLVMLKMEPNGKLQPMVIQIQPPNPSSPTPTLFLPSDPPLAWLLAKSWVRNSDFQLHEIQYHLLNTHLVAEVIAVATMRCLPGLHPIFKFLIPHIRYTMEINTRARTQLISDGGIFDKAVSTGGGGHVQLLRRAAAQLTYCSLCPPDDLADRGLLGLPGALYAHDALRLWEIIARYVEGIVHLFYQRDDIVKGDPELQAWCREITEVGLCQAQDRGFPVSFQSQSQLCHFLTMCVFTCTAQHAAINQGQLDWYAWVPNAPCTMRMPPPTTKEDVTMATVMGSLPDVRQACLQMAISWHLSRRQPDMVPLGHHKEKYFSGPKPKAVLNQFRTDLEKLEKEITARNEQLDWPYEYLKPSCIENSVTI

[5] = system: HepG2; experiment: Cytotoxicity in human HepG2 cells assessed as effect on cell viability up to 25 uM incubated for 48 hrs by CellTiter-Glo luminescent cell viability assay; format: cell-based; details: hepg2, 48 h
Outline: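 Cell viability measured by CellTiter-Glo luminescence, quantifying ATP as an indicator of viable cells.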

[6] = biological target: T1, Polyunsaturated fatty acid 5-lipoxygenase; experiment: Inhibition of 5-LOX in human PMNL assessed as reduction in 5-HETE and LTB4 formation pre-incubated for 15 mins before addition of AA and A23187 and measured after 10 mins by HPLC/UV assay

For `C[C@H](C#Cc1cccc(C(=O)NCCC(c2ccc(F)cc2)c2ccc(F)cc2)c1)N(O)C(N)=O`, the IC50 [1] was 110 nM, the remaining at 1 h [2] was 50% and the “T>IC50” value [3] was 3 h. For the same molecule, the Activity [4] was “Active”, the Activity [5] was “Non-Toxic” and the IC50 [6] was 210 nM.
